{"source": "ChEMBL document CHEMBL5331127", "about": "“Discovery of ARD-2051 as a Potent and Orally Efficacious Proteolysis Targeting Chimera (PROTAC) Degrader of Androgen Receptor for the Treatment of Advanced Prostate Cancer” (J Med Chem, 2023)", "key": {"LNCaP [1]": {"system": "LNCaP", "experiment": "Induction of androgen receptor degradation in human LNCaP cells at 100 nM pretreated with thalidomide for 2 hrs followed by compound addition and 3 hrs by Western blot analysis", "format": "functional, cell-based", "details": "time 5.0 hrs", "how_it_was_run": "(§1)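 LNCaP or VCaP cells pretreated 2 h with DMSO, ARi-12 (10 μM), thalidomide (10 μM), MG-132 (3 μM) or MLN4924 (0.5 μM), then given degrader at 100 nM for 3 h. AR measured by Western blot with GAPDH as loading control.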"}, "[2]": {"experiment": "Toxicity in CB17 SCID mouse assessed as weight loss at 3.75 to 30 mg/kg, po", "format": "organism-based", "details": "in vivo, dose 3.75-30 mg/kg", "how_it_was_run": "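SCID mice bearing VCaP xenografts dosed by oral gavage once daily for 21 days. Body weight and signs of toxicity monitored throughout.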"}, "LNCaP [3]": {"system": "LNCaP", "experiment": "Downregulation of KLK3 gene expression in human LNCaP cells incubated for 24 hrs by qRT-PCR analysis", "format": "functional, cell-based", "details": "dose 0.03-30 nM", "how_it_was_run": "(§2)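 LNCaP cells (RPMI 1640) or VCaP cells (DMEM Glutamax), both with 10% FBS, treated for 24 h. KLK3 mRNA measured by qRT-PCR and calculated by the comparative CT method against GAPDH and vehicle.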"}, "Mus musculus": {"system": "Mus musculus", "experiment": "In vivo induction of androgen receptor degradation in human VCaP cells xenografted in CB17 SCID mouse at 12.5 mg/kg, po measured upto 24 hrs by […] analysis", "format": "functional, organism-based"}, "LNCaP [4]": {"system": "LNCaP", "experiment": "Induction of androgen receptor degradation in human LNCaP cells at 100 nM pretreated with MG132 for 2 hrs followed by compound addition and 3 hrs by Western blot analysis", "format": "functional, cell-based", "details": "time 5.0 hrs", "how_it_was_run": "as §1"}, "Cytochrome P450 2C19": {"biological_target": "Cytochrome P450 2C19 (Homo sapiens, UniProt P33261)", "sequence (P33261 whole entry)": "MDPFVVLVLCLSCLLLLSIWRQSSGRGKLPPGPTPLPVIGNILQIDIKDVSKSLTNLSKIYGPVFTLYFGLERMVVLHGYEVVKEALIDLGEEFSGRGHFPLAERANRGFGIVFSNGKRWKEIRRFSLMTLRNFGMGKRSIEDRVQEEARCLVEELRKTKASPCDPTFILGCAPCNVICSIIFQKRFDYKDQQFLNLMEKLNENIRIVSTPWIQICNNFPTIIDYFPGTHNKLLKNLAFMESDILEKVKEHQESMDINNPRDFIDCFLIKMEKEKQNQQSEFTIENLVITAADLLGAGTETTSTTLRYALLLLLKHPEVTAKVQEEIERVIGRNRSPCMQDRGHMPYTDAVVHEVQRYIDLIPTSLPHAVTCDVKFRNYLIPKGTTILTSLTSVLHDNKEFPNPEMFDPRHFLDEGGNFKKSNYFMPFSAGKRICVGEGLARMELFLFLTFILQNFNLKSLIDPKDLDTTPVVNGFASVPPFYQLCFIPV", "experiment": "Inhibition of CYP2C19 in human liver microsomes preincubated for 5 mins followed by NADPH addition and measured after 10 mins by LC/MS analysis", "format": "ADME, Microsome"}, "VCaP": {"system": "VCaP", "experiment": "Downregulation of KLK3 gene expression in human VCaP cells incubated for 24 hrs by qRT-PCR analysis", "format": "functional, cell-based", "details": "dose 0.03-30 nM", "how_it_was_run": "as §2"}, "[5]": {"biological_target": "Androgen receptor (Homo sapiens) (UniProt P10275)", "experiment": "In vivo induction of androgen receptor degradation in human VCaP cells xenografted in CB17 SCID mouse assessed as reduction in AR protein level at 12.5 mg/kg, po measured after 24 hrs by Western blotting analysis", "parameters": "scale not given: the % may be the effect or the level left"}, "[6]": {"experiment": "Metabolic stability in rat plasma assessed as half life at 1 uM measured upto 120 mins by LC-MS/MS analysis", "format": "ADME, cell-free", "details": "2 h", "how_it_was_run": "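Compound at 1 μM final in pre-warmed plasma of each species, 37 °C for up to 2 h. ACN/IS quench at 0, 5, 15, 30, 60 and 120 min; LC/MS. Procaine as reference (benfluorex for rat). t1/2 = 0.693/slope of ln(fraction remaining) versus time.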"}, "[7]": {"biological_target": "T1, Androgen receptor (Homo sapiens) (UniProt P10275)", "T1 sequence (whole entry)": "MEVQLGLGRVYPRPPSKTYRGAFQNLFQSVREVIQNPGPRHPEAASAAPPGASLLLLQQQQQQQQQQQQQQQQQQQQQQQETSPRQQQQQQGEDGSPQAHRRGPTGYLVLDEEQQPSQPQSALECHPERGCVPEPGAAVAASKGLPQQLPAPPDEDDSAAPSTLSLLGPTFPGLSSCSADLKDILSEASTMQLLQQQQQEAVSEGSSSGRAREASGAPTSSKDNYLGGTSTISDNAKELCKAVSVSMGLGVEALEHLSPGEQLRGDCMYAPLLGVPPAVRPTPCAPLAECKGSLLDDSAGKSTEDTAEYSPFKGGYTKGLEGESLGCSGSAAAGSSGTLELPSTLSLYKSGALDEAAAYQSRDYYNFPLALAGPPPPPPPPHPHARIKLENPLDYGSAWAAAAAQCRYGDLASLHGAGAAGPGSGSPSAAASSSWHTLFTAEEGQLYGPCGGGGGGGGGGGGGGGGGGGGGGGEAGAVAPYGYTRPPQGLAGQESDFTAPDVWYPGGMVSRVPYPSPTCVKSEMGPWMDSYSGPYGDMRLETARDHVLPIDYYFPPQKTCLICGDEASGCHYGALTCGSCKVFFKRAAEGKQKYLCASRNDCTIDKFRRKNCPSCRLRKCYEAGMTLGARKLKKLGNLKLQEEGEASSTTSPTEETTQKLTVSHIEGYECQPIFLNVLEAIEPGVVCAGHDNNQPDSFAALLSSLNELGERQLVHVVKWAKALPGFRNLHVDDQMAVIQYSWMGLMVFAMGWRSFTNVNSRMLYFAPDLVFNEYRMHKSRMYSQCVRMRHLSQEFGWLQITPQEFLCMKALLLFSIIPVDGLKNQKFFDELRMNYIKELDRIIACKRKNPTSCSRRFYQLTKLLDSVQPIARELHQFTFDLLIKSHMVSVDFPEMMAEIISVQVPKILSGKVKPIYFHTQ", "experiment": "Induction of androgen receptor degradation in human VCaP cells at 0.1 uM after 24 hrs by Western blotting analysis relative to control", "format": "cell-based", "how_it_was_run": "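VCaP cells treated for 24 h at 10, 100 or 1000 nM. AR protein measured by Western blotting.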"}, "[8]": {"experiment": "Half life in Beagle dog at 1 mg/kg, iv measured upto 24 hrs by LC-MS/MS analysis", "format": "ADME, organism-based, Canis lupus familiaris", "details": "in vivo", "how_it_was_run": "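Male ICR mice (2 mg/kg), male SD rats (1 mg/kg) or male Beagle dogs (1 mg/kg) given a single intravenous dose in 10% PEG400 + 90% PBS adjusted to pH 8.0 with NaOH.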"}, "[9]": {"experiment": "Volume of distribution at steady state in Beagle dog at 1 mg/kg, iv measured upto 24 hrs by LC-MS/MS analysis", "format": "ADME, organism-based, Canis lupus familiaris", "details": "in vivo", "how_it_was_run": "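Male Beagle dogs. IV 1 mg/kg in 10% PEG400 + 90% PBS (pH 8.0); PO 3 mg/kg in 90% PEG400 + 10% Cremophor. Plasma PK to 24 h; F from IV and PO exposure.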"}, "[10]": {"experiment": "Drug concentration in ICR mouse plasma at 10 mg/kg, po measured after 3 hrs", "format": "ADME, organism-based", "how_it_was_run": "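Mice given a single 10 mg/kg dose by oral gavage, 3 mice per time point. Plasma drug levels measured at 1, 3, 6 and 24 h; mean ± SD reported.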"}, "[11]": {"biological_target": "Voltage-gated inwardly rectifying potassium channel KCNH2 (Homo sapiens, UniProt Q12809)", "sequence (Q12809 whole entry)": "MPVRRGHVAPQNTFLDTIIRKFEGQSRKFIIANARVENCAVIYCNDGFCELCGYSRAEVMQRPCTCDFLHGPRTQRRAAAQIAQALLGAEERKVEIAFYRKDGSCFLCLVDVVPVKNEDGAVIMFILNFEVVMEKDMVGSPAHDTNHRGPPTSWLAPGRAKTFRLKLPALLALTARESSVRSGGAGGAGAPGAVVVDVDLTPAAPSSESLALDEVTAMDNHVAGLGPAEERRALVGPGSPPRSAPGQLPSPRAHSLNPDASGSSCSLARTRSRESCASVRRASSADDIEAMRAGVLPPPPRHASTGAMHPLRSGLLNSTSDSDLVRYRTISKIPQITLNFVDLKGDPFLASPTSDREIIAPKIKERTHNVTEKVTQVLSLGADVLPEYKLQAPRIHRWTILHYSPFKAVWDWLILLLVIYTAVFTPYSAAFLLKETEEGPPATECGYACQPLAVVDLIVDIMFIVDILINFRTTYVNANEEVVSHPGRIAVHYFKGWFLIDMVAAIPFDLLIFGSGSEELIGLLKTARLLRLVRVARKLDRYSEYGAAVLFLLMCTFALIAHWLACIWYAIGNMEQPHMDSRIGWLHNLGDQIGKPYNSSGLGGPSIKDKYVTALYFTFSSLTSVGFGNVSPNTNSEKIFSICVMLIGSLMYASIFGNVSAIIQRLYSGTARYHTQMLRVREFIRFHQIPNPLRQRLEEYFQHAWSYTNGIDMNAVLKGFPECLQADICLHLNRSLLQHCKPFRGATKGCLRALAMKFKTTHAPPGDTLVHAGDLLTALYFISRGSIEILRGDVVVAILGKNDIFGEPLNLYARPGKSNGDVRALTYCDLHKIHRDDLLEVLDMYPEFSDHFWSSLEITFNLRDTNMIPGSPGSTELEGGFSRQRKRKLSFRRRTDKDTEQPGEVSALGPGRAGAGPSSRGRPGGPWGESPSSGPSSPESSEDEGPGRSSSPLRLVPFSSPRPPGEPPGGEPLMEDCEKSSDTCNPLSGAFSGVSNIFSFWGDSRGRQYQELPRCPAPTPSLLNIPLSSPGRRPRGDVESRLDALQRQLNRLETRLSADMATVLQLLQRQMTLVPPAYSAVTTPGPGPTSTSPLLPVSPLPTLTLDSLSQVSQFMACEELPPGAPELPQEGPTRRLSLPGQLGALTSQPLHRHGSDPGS", "experiment": "Inhibition of human ERG expressed in HEK293 cells by whole cell patch clamp assay", "format": "toxicity, cell-based", "how_it_was_run": "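Manual whole-cell patch clamp at room temperature on HEK293 cells stably expressing hERG. Compound tested at 3 and 30 μM in duplicate; terfenadine as positive control.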"}, "Androgen receptor": {"biological_target": "T2, Androgen receptor (Homo sapiens, UniProt P10275)", "T2 sequence (P10275 whole entry)": "T1 sequence (whole entry)", "experiment": "Induction of androgen receptor degradation in human VCaP cells incubated for 24 hrs by Western blot analysis", "format": "cell-based"}, "[12]": {"experiment": "Drug concentration in CB17 SCID mouse tumor xenografted with human VCaP cells at 12.5 mg/kg, po measured after 24 hrs by LC-MS/MS analysis", "format": "ADME, organism-based, Neoplasm", "details": "read-out: Ct", "how_it_was_run": "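SCID mice bearing one VCaP tumour each given a single oral 12.5 mg/kg dose in 100% PEG200. Plasma and tumour tissue collected at 6 and 24 h, 3 mice per time point. Values are mean ± SD.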"}}, "note": "The source made the active and inactive calls. No cut-off for these calls is given here.", "data": [{"smiles": "C[C@H]1CC2(CCN(c3ccc(C(=O)N4CCN(C5CN(c6ccc7c(c6)C(=O)N(C6CCC(=O)NC6=O)C7=O)C5)CC4)cc3)CC2)CN1c1ccc(C#N)c(Cl)c1", "note": "(stereo partly specified)", "values": [{"measurement": "Activity", "setting": "LNCaP [1]", "value": "inactive"}, {"measurement": "Activity", "setting": "[2]", "value": "< 5", "unit": "%"}, {"measurement": "Activity", "setting": "LNCaP [3]", "value": "Dose-Dependent Effect"}, {"measurement": "Activity", "setting": "Mus musculus", "value": "Active"}, {"measurement": "Activity", "setting": "LNCaP [4]", "value": "inactive"}, {"measurement": "IC50", "setting": "Cytochrome P450 2C19", "value": "> 10", "unit": "µM"}, {"measurement": "Activity", "setting": "VCaP", "value": "Dose-Dependent Effect"}, {"measurement": "Activity", "setting": "[5]", "value": "> 95", "unit": "%"}, {"measurement": "t1/2", "setting": "[6]", "value": "> 2", "unit": "h"}, {"measurement": "Activity", "setting": "[7]", "value": "> 95", "unit": "%"}, {"measurement": "t1/2", "setting": "[8]", "value": 8.9, "unit": "h"}, {"measurement": "Vdss", "setting": "[9]", "value": 2.8, "unit": "L/kg"}, {"measurement": "concentration at 3 h", "setting": "[10]", "value": 664, "unit": "ng/mL"}, {"measurement": "IC50", "setting": "[11]", "value": "> 30", "unit": "µM"}, {"measurement": "EC50", "setting": "Androgen receptor", "value": 0.0006, "unit": "µM"}, {"measurement": "concentration at 24 h", "setting": "[12]", "value": 183, "unit": "ng/mL"}]}]}
